This sample holds only a part of the variants without activity.
B1: tRNA (parent)
chain: GUUCCGUUGGCGUAAUGGUAACGCGUCUCCCUCCUAAGGAGAAGACUGCGGGUUCGAGUCCCGUACGGAACG

Variants of: B1
Assay: yeast fitness relative to wild type (ratio to wild type); higher = fitter; tRNA-Arg(CCU), competitive growth, 37 C, YPD
Method in brief: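 Start and end populations of a pooled competition were compared by 100-nucleotide paired-end sequencing of gene amplicons. The Saccharomyces cerevisiae strains carried tRNA-Arg(CCU) gene variants at the native genomic locus, synthesised with a 3% per-site mutation rate at 69 sites, and competed in YPD at 37°C for 24 hours in six parallel replicates. Darwinian fitness relative to wild type was based on the change in genotype frequencies. Genotypes required ≥ 100 starting reads, and estimates < 0.5 were set to 0.5.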

Row | Variant | yeast fitness
1 | G44A G56C | 0.585
2 | A40U U59A | 0.678
3 | A43C C46A G48C G63A | 0.62
4 | G38U | 1.01
5 | A42G U47G G68U | ≤ 0.5
6 | G44A C46U A69C | 0.996
7 | A43U C62A A65U C66U | ≤ 0.5
8 | A43G G58C | 0.855
9 | G39C C46A C60G | ≤ 0.5
10 | G39C C49G G50C | ≤ 0.5
11 | G41A A43C C49G A57G | ≤ 0.5
12 | A40U C46G G68C | ≤ 0.5
13 | A40C U47A A69G | 0.54
14 | G39C U53C | 0.747
15 | G44A U47C | 0.979
16 | A42U C46U A57U | 0.538
17 | G39C G48C G63C C66G | ≤ 0.5
18 | G39A G63A | 0.945
19 | G44A C49G A70U | ≤ 0.5
20 | A42U A43G G48C U53A A70C | 0.525
21 | G41C A42G A70G | 0.593
22 | G41A C66U | 0.685
23 | G41A C66A | 0.687
24 | A42C U59A A69U | 0.528

Row | Variant | yeast fitness
25 | G41C U54A | 0.667
26 | A43U G56C | 0.702
27 | A40G G51C A57U | ≤ 0.5
28 | A42G G68C | 0.798
29 | A40U C55U C61G | 0.507
30 | A40U G67U | 0.797
31 | A40U C49G G56C | ≤ 0.5
32 | A42U C61G A65C C66G | 0.89
33 | A42U A43U C62A A65U A69G | 0.567
34 | A40U C61G G68C | 0.571
35 | A42C G50A C61G | 0.793
36 | A43C U64G | 0.618
37 | G41A G52U U64A G68A | 0.622
38 | A43C G63U | 0.638
39 | A40C C49U A69C | 0.592
40 | G39A G44A G50A G63C | ≤ 0.5
41 | G39C C49A | 0.664
42 | G41C C66A | 0.621
43 | G39A C49U | 0.842
44 | A43C G58A | 0.944
45 | A42U A43G G48C U53A A69C | 0.589
46 | A40U G44A A65U | 0.51
47 | A42U C55G | 0.616
48 | A40U A42G A57U | 0.576

Row | Variant | yeast fitness
49 | G39C C66U | 0.633
50 | G38U G48A A70U | 0.652
51 | A40U A42C C62U G68A | ≤ 0.5
52 | A43C G67C | 0.867
53 | A43C G67A | 0.685
54 | A40U A57U | 0.837
55 | G44A A57G | 0.688
56 | A40G U54C G68C | ≤ 0.5
57 | A42G A57C | 0.7
58 | G44A A45G G51C | ≤ 0.5
59 | G38C U59C | 0.711
60 | A43U G56C C61A | ≤ 0.5
61 | G39A G58C A69U | 0.773
62 | A43G C60G | 0.734
63 | A42U G52A G67U | 0.783
64 | A40G C49U | 0.883
65 | A42C U53A G68C | ≤ 0.5
66 | A40C C60A C66U | ≤ 0.5
67 | A42G C61G C66U | ≤ 0.5
68 | A42U A43G G67A | 0.574
69 | G39C U47C A57C C61A U64C | ≤ 0.5
70 | A42C G56A | 1.01
71 | G39C A42G | 0.653
72 | A42G A65G | 0.735

Row | Variant | yeast fitness
73 | A43C C66U | 0.948
74 | A42G C55U | 0.688
75 | A43C U47A | 0.732
76 | G41C A42U U64C G68C | ≤ 0.5
77 | A43U C66A | 0.619
78 | G41A C49U G63A | 0.678
79 | G44A C60U C62G | 0.596
80 | A42C C61G A65U | 0.539
81 | A43U C49G C55G | 0.988
82 | G39A A45C A69C | 0.804
83 | A40U C60A | 0.604
84 | A43U G51C A57C C60G G67A | 0.663
85 | A40G G44C U53C C55A A65U | ≤ 0.5
86 | A40G U64C | 0.972
87 | A42C A57U C66U | ≤ 0.5
88 | G39A C46A C60G C61U | 0.512
89 | A42U U47C C62U | 0.628
90 | G39C C62U | 0.776
91 | A43U G50A G52U A69C | ≤ 0.5
92 | G39C A43U A69U | 0.736
93 | A42U G52C | 0.694
94 | G41C A43C | 0.731
95 | G41A G48C | 0.772
96 | A42U G56A G63C | ≤ 0.5

Row | Variant | yeast fitness
97 | A43G G68A | 0.873
98 | A42C A45C G48A A65G | 0.671
99 | G38U A65G | 0.802
100 | A42C G48A G50A C61G | 0.553
101 | G41C G52C A65U | ≤ 0.5
102 | A43G C66G | 0.699
103 | A43G C66U | 0.887
104 | A43C G56A | 0.949
105 | A40C C55A C66A | 0.578
106 | A40G G44A A70G | 0.567
107 | A40C C46U A65G G68C | 0.59
108 | G41A C49A C62U G68C | ≤ 0.5
109 | A43C C46U | 1.03
110 | G41C A65C A70U | 0.641
111 | A40U A45U C49U | 0.63
112 | A40C A57G C61U | 0.573
113 | A40C A57G C61G | ≤ 0.5
114 | A40C U54A C62U | ≤ 0.5
115 | A43U C55A A65U A70G | 0.56
116 | A42U C66G | 0.712
117 | A40U U64C | 1.08
118 | A42G U47C C62A C66U | ≤ 0.5
119 | A40U C49A A57G C62U | ≤ 0.5
120 | G39C G48C A69C | 0.57

Row | Variant | yeast fitness
121 | A42U C46U | 0.97
122 | A43G A45G A70G | 0.532
123 | A42C A43U G67C | ≤ 0.5
124 | A43U C61A | 0.764
125 | A43U U47C C55G | ≤ 0.5
126 | A43U U47C C55A | ≤ 0.5
127 | A43G G56A C66U G68U | 0.557
128 | G39A G51A U53A G63C | ≤ 0.5
129 | A40U U47A | 0.856
130 | A40G G63A G67A | ≤ 0.5
131 | A40C G68C | 0.641
132 | A40C G68U | 0.788
133 | A43C U64C A70C | 0.989
134 | G41C G56C | 0.557
135 | G41C A43U G68U | ≤ 0.5
136 | G39A G50A C66U | ≤ 0.5
137 | A40G C61U A65U | ≤ 0.5
138 | A42G U64C | 0.904
139 | A42G U64A | 0.724
140 | G41C C62G | 0.597
141 | G39C A57G | 0.705
142 | G39C A57U | 0.682
143 | A40C A42U A43C G48A | 0.55
144 | G39C C46U | 0.98

Row | Variant | yeast fitness
145 | A40U G58U | 0.768
146 | A40U G58C | 0.945
147 | G41A A42G A70U | ≤ 0.5
148 | A42G G56U | 0.565
149 | A43C C62A A69C | 0.633
150 | A42G A45C G48C | ≤ 0.5
151 | A43U G44A C46A | 0.654
152 | A43C G68U | 0.868
153 | A43G C60U C62U C66U A70C | ≤ 0.5
154 | G39A A43C | 0.796
155 | A43G U47C A65U | 0.668
156 | G38C G56U | 0.633
157 | A42U A57U C61U | ≤ 0.5
158 | A40U A43G A57G | ≤ 0.5
159 | G39A A42U | 0.767
160 | A43G G51A A69C | ≤ 0.5
161 | A40C G52C G67A | 0.55
162 | A42C G58A | 0.951
163 | A42U U53C | 0.732
164 | G41A G58A | 1
165 | G39U A43G | 0.811
166 | A40C A70U | 0.797
167 | G39A G48A A57U | ≤ 0.5

Source: the RNAGym collection of RNA variant scans (doi:10.1126/science.aae0568)
